In ChEMBL document CHEMBL1828568, “Novel imaging agents for β-amyloid plaque based on the N-benzoylindole core” (Bioorg Med Chem Lett, 2011):

Columns and labels:
Stomach [1] = experiment: Biodistribution in Kunming mouse stomach assessed per organ at 1 uCi, iv after 30 mins by gamma counting; assay type: ADME, organism-based; conditions: in vivo, 0.5 h
Outline: (§1)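 Radioiodinated tracers given intravenously to normal mice; organs taken at 2, 15, 30, 60, 120 and 240 min after injection. Uptake expressed as % ID/g, mean ± SD of 5 mice; stomach values carry a table footnote.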

Muscle tissue [2] = experiment: Biodistribution in Kunming mouse muscle at 1 uCi, iv after 120 mins by gamma counting; assay type: ADME, organism-based; conditions: in vivo, 2 h
Outline: (§2)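 125I-labeled tracer given intravenously to normal mice. Organs and blood were sampled at 2, 15, 30, 60, 120 and 240 min after injection. Uptake is expressed as % ID/g, averaged over 5 mice ± SD.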

Stomach [3] = experiment: Biodistribution in Kunming mouse stomach assessed per organ at 1 uCi, iv after 120 mins by gamma counting; assay type: ADME, organism-based; conditions: in vivo, 2 h; outline: as §1
Spleen [4] = experiment: Biodistribution in Kunming mouse spleen at 1 uCi, iv after 120 mins by gamma counting; assay type: ADME, organism-based; conditions: in vivo, 2 h; outline: as §2
Stomach [5] = experiment: Biodistribution in Kunming mouse stomach assessed per organ at 1 uCi, iv after 240 mins by gamma counting; assay type: ADME, organism-based; conditions: in vivo, 4 h; outline: as §1
Lung [6] = experiment: Biodistribution in Kunming mouse lung at 1 uCi, iv after 2 mins by gamma counting; assay type: ADME, organism-based; conditions: in vivo; outline: as §2
Muscle tissue [7] = experiment: Biodistribution in Kunming mouse muscle at 1 uCi, iv after 60 mins by gamma counting; assay type: ADME, organism-based; conditions: in vivo, 1 h; outline: as §2
Kidney [8] = experiment: Biodistribution in Kunming mouse kidney at 1 uCi, iv after 120 mins by gamma counting; assay type: ADME, organism-based; conditions: in vivo, 2 h; outline: as §2
Heart [9] = experiment: Biodistribution in Kunming mouse heart at 1 uCi, iv after 60 mins by gamma counting; assay type: ADME, organism-based; conditions: in vivo, 1 h; outline: as §2
[10] = Octanol-phosphate buffer partition coefficient, log D of the compound at pH 7.4; assay type: physicochemical
Outline: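 Radioiodinated tracer partitioned between n-octanol and PBS at pH 7.4; log D reported as mean ± SD.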

Spleen [11] = experiment: Biodistribution in Kunming mouse spleen at 1 uCi, iv after 30 mins by gamma counting; assay type: ADME, organism-based; conditions: in vivo, 0.5 h; outline: as §2
Blood [12] = experiment: Biodistribution in Kunming mouse blood at 1 uCi, iv after 15 mins by gamma counting; assay type: ADME, organism-based; conditions: in vivo, 0.25 h; outline: as §2
Kidney [13] = experiment: Biodistribution in Kunming mouse kidney at 1 uCi, iv after 15 mins by gamma counting; assay type: ADME, organism-based; conditions: in vivo, 0.25 h; outline: as §2
Liver [14] = experiment: Biodistribution in Kunming mouse liver at 1 uCi, iv after 2 mins by gamma counting; assay type: ADME, organism-based; conditions: in vivo; outline: as §2
Kidney [15] = experiment: Biodistribution in Kunming mouse kidney at 1 uCi, iv after 2 mins by gamma counting; assay type: ADME, organism-based; conditions: in vivo; outline: as §2
Heart [16] = experiment: Biodistribution in Kunming mouse heart at 1 uCi, iv after 30 mins by gamma counting; assay type: ADME, organism-based; conditions: in vivo, 0.5 h; outline: as §2
Muscle tissue [17] = experiment: Biodistribution in Kunming mouse muscle at 1 uCi, iv after 2 mins by gamma counting; assay type: ADME, organism-based; conditions: in vivo; outline: as §2
Liver [18] = experiment: Biodistribution in Kunming mouse liver at 1 uCi, iv after 120 mins by gamma counting; assay type: ADME, organism-based; conditions: in vivo, 2 h; outline: as §2
Heart [19] = experiment: Biodistribution in Kunming mouse heart at 1 uCi, iv after 15 mins by gamma counting; assay type: ADME, organism-based; conditions: in vivo, 0.25 h; outline: as §2
Brain [20] = experiment: Biodistribution in Kunming mouse brain at 1 uCi, iv after 30 mins by gamma counting; assay type: ADME, organism-based; conditions: in vivo, 0.5 h; outline: as §2
Brain [21] = experiment: Biodistribution in Kunming mouse brain at 1 uCi, iv after 120 mins by gamma counting; assay type: ADME, organism-based; conditions: in vivo, 2 h; outline: as §2
Muscle tissue [22] = experiment: Biodistribution in Kunming mouse muscle at 1 uCi, iv after 15 mins by gamma counting; assay type: ADME, organism-based; conditions: in vivo, 0.25 h; outline: as §2
Spleen [23] = experiment: Biodistribution in Kunming mouse spleen at 1 uCi, iv after 15 mins by gamma counting; assay type: ADME, organism-based; conditions: in vivo, 0.25 h; outline: as §2
Spleen [24] = experiment: Biodistribution in Kunming mouse spleen at 1 uCi, iv after 240 mins by gamma counting; assay type: ADME, organism-based; conditions: in vivo, 4 h; outline: as §2
Muscle tissue [25] = experiment: Biodistribution in Kunming mouse muscle at 1 uCi, iv after 240 mins by gamma counting; assay type: ADME, organism-based; conditions: in vivo, 4 h; outline: as §2
Lung [26] = experiment: Biodistribution in Kunming mouse lung at 1 uCi, iv after 30 mins by gamma counting; assay type: ADME, organism-based; conditions: in vivo, 0.5 h; outline: as §2
Kidney [27] = experiment: Biodistribution in Kunming mouse kidney at 1 uCi, iv after 60 mins by gamma counting; assay type: ADME, organism-based; conditions: in vivo, 1 h; outline: as §2
Brain [28] = experiment: Biodistribution in Kunming mouse brain at 1 uCi, iv after 240 mins by gamma counting; assay type: ADME, organism-based; conditions: in vivo, 4 h; outline: as §2
Liver [29] = experiment: Biodistribution in Kunming mouse liver at 1 uCi, iv after 30 mins by gamma counting; assay type: ADME, organism-based; conditions: in vivo, 0.5 h; outline: as §2
Kidney [30] = experiment: Biodistribution in Kunming mouse kidney at 1 uCi, iv after 30 mins by gamma counting; assay type: ADME, organism-based; conditions: in vivo, 0.5 h; outline: as §2
Kidney [31] = experiment: Biodistribution in Kunming mouse kidney at 1 uCi, iv after 240 mins by gamma counting; assay type: ADME, organism-based; conditions: in vivo, 4 h; outline: as §2
Liver [32] = experiment: Biodistribution in Kunming mouse liver at 1 uCi, iv after 15 mins by gamma counting; assay type: ADME, organism-based; conditions: in vivo, 0.25 h; outline: as §2
Blood [33] = experiment: Biodistribution in Kunming mouse blood at 1 uCi, iv after 120 mins by gamma counting; assay type: ADME, organism-based; conditions: in vivo, 2 h; outline: as §2
Blood [34] = experiment: Biodistribution in Kunming mouse blood at 1 uCi, iv after 60 mins by gamma counting; assay type: ADME, organism-based; conditions: in vivo, 1 h; outline: as §2
Blood [35] = experiment: Biodistribution in Kunming mouse blood at 1 uCi, iv after 240 mins by gamma counting; assay type: ADME, organism-based; conditions: in vivo, 4 h; outline: as §2
Brain [36] = experiment: Biodistribution in Kunming mouse brain at 1 uCi, iv after 60 mins by gamma counting; assay type: ADME, organism-based; conditions: in vivo, 1 h; outline: as §2
Stomach [37] = experiment: Biodistribution in Kunming mouse stomach assessed per organ at 1 uCi, iv after 60 mins by gamma counting; assay type: ADME, organism-based; conditions: in vivo, 1 h; outline: as §1
Liver [38] = experiment: Biodistribution in Kunming mouse liver at 1 uCi, iv after 60 mins by gamma counting; assay type: ADME, organism-based; conditions: in vivo, 1 h; outline: as §2
Heart [39] = experiment: Biodistribution in Kunming mouse heart at 1 uCi, iv after 2 mins by gamma counting; assay type: ADME, organism-based; conditions: in vivo; outline: as §2
Heart [40] = experiment: Biodistribution in Kunming mouse heart at 1 uCi, iv after 240 mins by gamma counting; assay type: ADME, organism-based; conditions: in vivo, 4 h; outline: as §2
Liver [41] = experiment: Biodistribution in Kunming mouse liver at 1 uCi, iv after 240 mins by gamma counting; assay type: ADME, organism-based; conditions: in vivo, 4 h; outline: as §2
Lung [42] = experiment: Biodistribution in Kunming mouse lung at 1 uCi, iv after 240 mins by gamma counting; assay type: ADME, organism-based; conditions: in vivo, 4 h; outline: as §2
Brain [43] = experiment: Biodistribution in Kunming mouse brain at 1 uCi, iv after 2 mins by gamma counting; assay type: ADME, organism-based; conditions: in vivo; outline: as §2
Stomach [44] = experiment: Biodistribution in Kunming mouse stomach assessed per organ at 1 uCi, iv after 15 mins by gamma counting; assay type: ADME, organism-based; conditions: in vivo, 0.25 h; outline: as §1
Muscle tissue [45] = experiment: Biodistribution in Kunming mouse muscle at 1 uCi, iv after 30 mins by gamma counting; assay type: ADME, organism-based; conditions: in vivo, 0.5 h; outline: as §2
Lung [46] = experiment: Biodistribution in Kunming mouse lung at 1 uCi, iv after 15 mins by gamma counting; assay type: ADME, organism-based; conditions: in vivo, 0.25 h; outline: as §2
Lung [47] = experiment: Biodistribution in Kunming mouse lung at 1 uCi, iv after 60 mins by gamma counting; assay type: ADME, organism-based; conditions: in vivo, 1 h; outline: as §2
Blood [48] = experiment: Biodistribution in Kunming mouse blood at 1 uCi, iv after 30 mins by gamma counting; assay type: ADME, organism-based; conditions: in vivo, 0.5 h; outline: as §2
Spleen [49] = experiment: Biodistribution in Kunming mouse spleen at 1 uCi, iv after 2 mins by gamma counting; assay type: ADME, organism-based; conditions: in vivo; outline: as §2
Blood [50] = experiment: Biodistribution in Kunming mouse blood at 1 uCi, iv after 2 mins by gamma counting; assay type: ADME, organism-based; conditions: in vivo; outline: as §2
Stomach [51] = experiment: Biodistribution in Kunming mouse stomach assessed per organ at 1 uCi, iv after 2 mins by gamma counting; assay type: ADME, organism-based; conditions: in vivo; outline: as §1
Spleen [52] = experiment: Biodistribution in Kunming mouse spleen at 1 uCi, iv after 60 mins by gamma counting; assay type: ADME, organism-based; conditions: in vivo, 1 h; outline: as §1
Brain [53] = experiment: Biodistribution in Kunming mouse brain at 1 uCi, iv after 15 mins by gamma counting; assay type: ADME, organism-based; conditions: in vivo, 0.25 h; outline: as §2
Lung [54] = experiment: Biodistribution in Kunming mouse lung at 1 uCi, iv after 120 mins by gamma counting; assay type: ADME, organism-based; conditions: in vivo, 2 h; outline: as §2
Heart [55] = experiment: Biodistribution in Kunming mouse heart at 1 uCi, iv after 120 mins by gamma counting; assay type: ADME, organism-based; conditions: in vivo, 2 h; outline: as §2

Drug uptake (Stomach [1]): 1.72 %ID
Drug uptake (Muscle tissue [2]): 0.84 % ID/g
Drug uptake (Stomach [3]): 2.29 %ID
Drug uptake (Spleen [4]): 0.63 % ID/g
Drug uptake (Stomach [5]): 1.3 %ID
Drug uptake (Lung [6]): 14.5 % ID/g
Drug uptake (Muscle tissue [7]): 1.06 % ID/g
Drug uptake (Kidney [8]): 3.54 % ID/g
Drug uptake (Heart [9]): 1.53 % ID/g
logD [10]: 2.53
Drug uptake (Spleen [11]): 1.71 % ID/g
Drug uptake (Blood [12]): 3.91 % ID/g
Drug uptake (Kidney [13]): 9.68 % ID/g
Drug uptake (Liver [14]): 15.89 % ID/g
Drug uptake (Kidney [15]): 11.22 % ID/g
Drug uptake (Heart [16]): 2.07 % ID/g
Drug uptake (Muscle tissue [17]): 3.97 % ID/g
Drug uptake (Liver [18]): 4.86 % ID/g
Drug uptake (Heart [19]): 2.9 % ID/g
Drug uptake (Brain [20]): 1.57 % ID/g
Drug uptake (Brain [21]): 0.33 % ID/g
Drug uptake (Muscle tissue [22]): 2.47 % ID/g
Drug uptake (Spleen [23]): 2.44 % ID/g
Drug uptake (Spleen [24]): 0.59 % ID/g
Drug uptake (Muscle tissue [25]): 0.19 % ID/g
Drug uptake (Lung [26]): 4.88 % ID/g
Drug uptake (Kidney [27]): 6.14 % ID/g
Drug uptake (Brain [28]): 0.17 % ID/g
Drug uptake (Liver [29]): 6.48 % ID/g
Drug uptake (Kidney [30]): 10.16 % ID/g
Drug uptake (Kidney [31]): 2.22 % ID/g
Drug uptake (Liver [32]): 7.73 % ID/g
Drug uptake (Blood [33]): 1.61 % ID/g
Drug uptake (Blood [34]): 2.88 % ID/g
Drug uptake (Blood [35]): 1.07 % ID/g
Drug uptake (Brain [36]): 0.77 % ID/g
Drug uptake (Stomach [37]): 2.08 %ID
Drug uptake (Liver [38]): 4.09 % ID/g
Drug uptake (Heart [39]): 10.72 % ID/g
Drug uptake (Heart [40]): 0.61 % ID/g
Drug uptake (Liver [41]): 2.23 % ID/g
Drug uptake (Lung [42]): 1.27 % ID/g
Drug uptake (Brain [43]): 2 % ID/g
Drug uptake (Stomach [44]): 1.52 %ID
Drug uptake (Muscle tissue [45]): 2.06 % ID/g
Drug uptake (Lung [46]): 6.73 % ID/g
Drug uptake (Lung [47]): 2.66 % ID/g
Drug uptake (Blood [48]): 3.75 % ID/g
Drug uptake (Spleen [49]): 4.08 % ID/g
Drug uptake (Blood [50]): 14.13 % ID/g
Drug uptake (Stomach [51]): 1.09 %ID
Drug uptake (Spleen [52]): 1.85 % ID/g
Drug uptake (Brain [53]): 1.98 % ID/g
Drug uptake (Lung [54]): 2.1 % ID/g
Drug uptake (Heart [55]): 0.99 % ID/g
SMILES: O=C(/C=C/c1ccccc1)n1ccc2cc([125I])ccc21
